In ChEMBL document CHEMBL4390664, “3,5-Diaryl-1H-pyrazolo[3,4-b]pyridines as potent tubulin polymerization inhibitors: Rational design, synthesis and biological evaluation” (Eur J Med Chem, 2019):
Active and inactive are the calls of the source. The rule behind the calls is not given here.

What was measured:
SGC-7901 [1] = test: Antiproliferative activity against human SGC7901 cells assessed as reduction in cell growth incubated for 72 hrs by MTT assay; type: functional, cell-based; details: SGC-7901, 72 h
A549 = test: Antiproliferative activity against human A549 cells assessed as reduction in cell growth incubated for 72 hrs by MTT assay; type: functional, cell-based; details: A549, 72 h
HeLa = test: Antiproliferative activity against human HeLa cells assessed as reduction in cell growth incubated for 72 hrs by MTT assay; type: functional, cell-based
L929 = test: Cytotoxicity against mouse L929 cells assessed as reduction in cell growth incubated for 72 hrs by MTT assay; type: cell-based; details: L929, 72 h
SGC-7901 [2] = test: Induction of morphological changes in human SGC7901 cells assessed as destruction of cytoskeleton at 36 nM incubated for 24 hrs by immunofluorescence assay; type: functional, cell-based
Procedure, shortened: (§1)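 SGC-7901 cells were exposed to compound at 26 or 36 nM for 24 h, then immunostained. Microtubules and unassembled tubulin were stained green and nuclei blue. Microtubule network and cell morphology were examined by fluorescence imaging.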

SGC-7901 [3] = test: Induction of morphological changes in human SGC7901 cells assessed as cell rounding at 36 nM incubated for 24 hrs by immunofluorescence assay; type: functional, cell-based; procedure, shortened: as §1
SGC-7901 [4] = test: Induction of morphological changes in human SGC7901 cells assessed as formation of multinucleated cells at 36 nM incubated for 24 hrs by immunofluorescence assay; type: functional, cell-based; procedure, shortened: as §1
SGC-7901 [5] = test: Cell cycle arrest in human SGC7901 cells assessed as decrease of G1 cell population at 36 nM incubated for 0 to 72 hrs by flow cytometry analysis; type: functional, cell-based
SGC-7901 [6] = test: Cell cycle arrest in human SGC7901 cells assessed as increase of G2/M cell population at 36 nM incubated for 0 to 72 hrs by flow cytometry analysis; type: functional, cell-based
SGC-7901 [7] = test: Induction of multinucleated cell formation in human SGC7901 cells at 36 nM incubated for 0 to 72 hrs by flow cytometry analysis; type: functional, cell-based
Tubulin (Sus scrofa) [8] = target: T1, Tubulin (Sus scrofa) (UniProt P02554+P02550); test: Inhibition of porcine brain tubulin polymerization at 10 uM measured at 1 min intervals for 80 mins by fluorimetry
T1 sequence (P02550 whole entry, looked up): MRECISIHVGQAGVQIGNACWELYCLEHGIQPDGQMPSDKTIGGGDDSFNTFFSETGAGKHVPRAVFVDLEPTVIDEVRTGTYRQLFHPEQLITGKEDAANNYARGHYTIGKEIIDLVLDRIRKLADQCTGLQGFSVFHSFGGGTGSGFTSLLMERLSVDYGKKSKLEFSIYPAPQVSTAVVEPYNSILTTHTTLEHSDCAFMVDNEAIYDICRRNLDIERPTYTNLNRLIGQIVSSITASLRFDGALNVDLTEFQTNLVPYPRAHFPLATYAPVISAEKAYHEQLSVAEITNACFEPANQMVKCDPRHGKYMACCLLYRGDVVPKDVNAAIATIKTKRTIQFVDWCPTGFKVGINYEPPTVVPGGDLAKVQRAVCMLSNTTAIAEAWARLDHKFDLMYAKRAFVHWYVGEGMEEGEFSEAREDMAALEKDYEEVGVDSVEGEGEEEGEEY
T1 sequence (P02554 whole entry, looked up): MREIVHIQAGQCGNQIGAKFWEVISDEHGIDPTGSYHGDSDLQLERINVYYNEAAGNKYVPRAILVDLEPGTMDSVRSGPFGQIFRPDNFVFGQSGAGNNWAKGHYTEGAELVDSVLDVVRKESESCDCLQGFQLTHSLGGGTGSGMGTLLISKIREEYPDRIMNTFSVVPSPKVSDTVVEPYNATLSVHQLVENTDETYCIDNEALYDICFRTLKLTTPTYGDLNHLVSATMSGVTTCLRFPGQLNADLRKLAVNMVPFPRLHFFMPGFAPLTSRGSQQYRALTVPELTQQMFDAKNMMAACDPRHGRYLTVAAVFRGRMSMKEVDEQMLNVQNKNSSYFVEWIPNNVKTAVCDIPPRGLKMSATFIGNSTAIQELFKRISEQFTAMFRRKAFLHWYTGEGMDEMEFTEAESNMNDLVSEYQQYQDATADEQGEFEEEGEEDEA

SGC-7901 [9] = test: Induction of morphological changes in human SGC7901 cells assessed as destruction of cytoskeleton at 26 nM incubated for 24 hrs by immunofluorescence assay; type: functional, cell-based; procedure, shortened: as §1
SGC-7901 [10] = test: Induction of morphological changes in human SGC7901 cells assessed as cell rounding at 26 nM incubated for 24 hrs by immunofluorescence assay; type: functional, cell-based; procedure, shortened: as §1
SGC-7901 [11] = test: Induction of morphological changes in human SGC7901 cells assessed as formation of multinucleated cells at 26 nM incubated for 24 hrs by immunofluorescence assay; type: functional, cell-based; procedure, shortened: as §1
SGC-7901 [12] = test: Cell cycle arrest in human SGC7901 cells assessed as accumulation of G2/M cell population at 26 nM incubated for 12 hrs by flow cytometry analysis (reference value: 24.47%); type: functional
Tubulin (Sus scrofa) [13] = target: T1, Tubulin (Sus scrofa); test: Inhibition of porcine brain tubulin polymerization measured at 1 min intervals for 80 mins by fluorimetry
Tubulin (Sus scrofa) [14] = target: T1, Tubulin (Sus scrofa); test: Inhibition of porcine brain tubulin polymerization at 12.5 to 100 uM measured at 1 min intervals for 80 mins by fluorimetry

| SMILES | IC50 (SGC-7901 [1]) [µM] | IC50 (A549) [µM] | IC50 (HeLa) [µM] | other results |
| --- | --- | --- | --- | --- |
| COc1cc(-c2n[nH]c3ncc(-c4cccc(C)c4)cc23)cc(OC)c1OC | 0.051 | > 30 | 0.086 |  |
| COc1cccc(-c2cnc3[nH]nc(-c4cc(OC)c(OC)c(OC)c4)c3c2)c1 | 1.91 | 7.66 | 0.46 |  |
| COc1cc(-c2n[nH]c3ncc(-c4ccccc4)cc23)cc(OC)c1OC | 0.037 | 0.65 | 0.057 |  |
| COc1cc(-c2n[nH]c3ncc(-c4ccc(C)cc4N)cc23)cc(OC)c1OC | 0.23 | 7.83 | 0.16 |  |
| COc1cc(-c2n[nH]c3ncc(-c4ccc(Cl)cc4N)cc23)cc(OC)c1OC | 0.58 | 3.24 | 0.36 |  |
| CNc1cc(F)ccc1-c1cnc2[nH]nc(-c3cc(OC)c(OC)c(OC)c3)c2c1 | 3.76 | 4.27 | 1.67 |  |
| COc1cc(C(=O)c2csc(-c3ccccc3)n2)cc(OC)c1OC | 0.018 |  | 0.024 | IC50 (L929): 25.8 µM; Activity (SGC-7901 [2]): Active; Activity (SGC-7901 [3]): Active; Activity (SGC-7901 [4]): Active; Activity (SGC-7901 [5]): Active; Activity (SGC-7901 [6]): Active; Activity (SGC-7901 [7]): Active; inhibition (Tubulin (Sus scrofa) [8]): Active |
| COc1cc(-c2n[nH]c3ncc(-c4ccc(Br)cc4N)cc23)cc(OC)c1OC | 5.52 | 8.47 | 2.61 |  |
| COc1cc(-c2n[nH]c3ncc(-c4ccc(C)cc4)cc23)cc(OC)c1OC | 0.013 | 0.082 | 0.045 | IC50 (L929): 37.5 µM; Activity (SGC-7901 [9]): Active; Activity (SGC-7901 [10]): Active; Activity (SGC-7901 [11]): Active; Activity (SGC-7901 [12]): 59.62%; inhibition (Tubulin (Sus scrofa) [13]): Dose-dependent effect; inhibition (Tubulin (Sus scrofa) [14]): Active |
| COc1cc(-c2n[nH]c3ncc(-c4ccccc4N)cc23)cc(OC)c1OC | 4.37 | 1.42 | 2.55 |  |
| CNc1cc(C)ccc1-c1cnc2[nH]nc(-c3cc(OC)c(OC)c(OC)c3)c2c1 | 6.31 | 9.25 | 3.84 |  |
| COc1cc(-c2n[nH]c3ncc(-c4ccc(Cl)cc4)cc23)cc(OC)c1OC | 4.82 | 14.6 | 0.87 |  |
| COc1ccc(-c2n[nH]c3ncc(-c4ccc(C)cc4)cc23)cc1 | > 30 | > 30 | > 30 |  |
| COc1ccc(-c2cnc3[nH]nc(-c4cc(OC)c(OC)c(OC)c4)c3c2)c(N)c1 | 3.73 | 5.36 | 1.44 |  |
| COc1cc(-c2n[nH]c3ncc(-c4ccc(F)cc4)cc23)cc(OC)c1OC | 2.31 | > 30 | 0.89 |  |
| COc1ccc(-c2cnc3[nH]nc(-c4cc(OC)c(OC)c(OC)c4)c3c2)cc1 | 0.13 | > 30 | 0.28 |  |
| COc1ccc(-c2n[nH]c3ncc(-c4ccc(C)cc4N)cc23)cc1 | > 30 | > 30 | > 30 |  |
| CNc1cc(Cl)ccc1-c1cnc2[nH]nc(-c3cc(OC)c(OC)c(OC)c3)c2c1 | 8.48 | 14 | 6.49 |  |
| COc1ccc(-c2n[nH]c3ncc(-c4ccc(C)cc4)cc23)cc1OC | > 30 | > 30 | > 30 |  |
| COc1cc(-c2n[nH]c3ncc(-c4cc(C)ccc4N)cc23)cc(OC)c1OC | 0.62 | 4.43 | 0.38 |  |
| COc1ccc(-c2n[nH]c3ncc(-c4ccc(C)cc4N)cc23)cc1OC | > 30 | > 30 | > 30 |  |
| COc1cc(-c2n[nH]c3ncc(-c4ccc(F)cc4N)cc23)cc(OC)c1OC | 0.4 | 1.31 | 0.081 |  |
| COc1ccc(N)c(-c2cnc3[nH]nc(-c4cc(OC)c(OC)c(OC)c4)c3c2)c1 | 9.51 | 10.2 | 4.93 |  |
| COc1cc(-c2n[nH]c3ncc(-c4ccc(Br)cc4)cc23)cc(OC)c1OC | 20.2 | 17.4 | 10.9 |  |
